From ChEMBL document CHEMBL1141560, “Alpha,beta-cyclic-beta-benzamido hydroxamic acids: novel templates for the design, synthesis, and evaluation of selective inhibitors of TNF-alpha converting enzyme (TACE)” (Bioorg Med Chem Lett, 2008)
Blank lines part the entries; values can stand above or below the compound they belong to.

Tests used:
Format in all cases: ADME, organism-based
[1] = Half life in rat at 5.0 mg/kg, iv; parameters: dose 5 mg/kg, route intravenous; conditions: in vivo
Summary of the method: (§1)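 Rats given 5.0 mg/kg IV or PO by n-in-1 cassette dosing; three animals per dosing group, parameters reported as the group average.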

[2] = Clearance in rat at 5.0 mg/kg, iv; parameters: dose 5 mg/kg, route intravenous; conditions: in vivo; summary of the method: as §1
[3] = AUC in rat at 5.0 mg/kg, po; parameters: dose 5 mg/kg, route oral; conditions: plasma; summary of the method: as §1
[4] = Volume of distribution at steady state in rat at 5.0 mg/kg, iv; parameters: dose 5 mg/kg, route intravenous; conditions: in vivo, read-out: Vdss; summary of the method: as §1
[5] = AUC in rat at 5.0 mg/kg, iv; parameters: dose 5 mg/kg, route intravenous; conditions: plasma; summary of the method: as §1
[6] = Oral bioavailability in rat at 5.0 mg/kg; conditions: in vivo; summary of the method: as §1
[7] = Half life in rat at 5.0 mg/kg, po; parameters: dose 5 mg/kg, route oral; conditions: in vivo; summary of the method: as §1
[8] = Oral bioavailability in rat; conditions: in vivo
[9] = Oral bioavailability in rat at […]; conditions: in vivo
[10] = Half life in rat at […], iv; parameters: dose 3.3 mg/kg, route intravenous; conditions: in vivo
[11] = AUC in rat at […], po; parameters: dose 3.3 mg/kg, route oral; conditions: plasma
[12] = AUC in rat at […], iv; parameters: dose 3.3 mg/kg, route intravenous; conditions: plasma
[13] = Clearance in rat at […], iv; parameters: dose 3.3 mg/kg, route intravenous; conditions: in vivo
[14] = Volume of distribution at steady state in rat at […], iv; parameters: dose 3.3 mg/kg, route intravenous; conditions: in vivo, read-out: Vdss
[15] = Half life in rat at […], po; parameters: dose 3.3 mg/kg, route oral; conditions: in vivo

half-life [1]: 2.1 h
clearance [2]: 38.3 mL/min/kg
AUC [3]: 0.846 µM·h
Vd [4]: 0.8 L/kg
AUC [5]: 4.06 µM·h
bioavailability [6]: 21%
half-life [7]: 2.9 h
Compound: Cc1cc(COc2ccc(C(=O)N[C@@H]3COC[C@@H]3C(=O)NO)cc2)c2ccccc2n1

bioavailability [8]: 3%
Compound: Cc1cc(COc2ccc(C(=O)N[C@@H]3CN(S(C)(=O)=O)C[C@@H]3C(=O)NO)cc2)c2ccccc2n1

bioavailability [9]: 25%
half-life [10]: 2.9 h
AUC [11]: 0.567 µM·h
AUC [12]: 2.23 µM·h
clearance [13]: 55 mL/min/kg
Vd [14]: 1.7 L/kg
half-life [15]: 3.1 h
Compound: C#CCN1C[C@H](C(=O)NO)[C@H](NC(=O)c2ccc(OCc3cc(C)nc4ccccc34)cc2)C1
